Reference: ChEMBL document CHEMBL4118021, “Studies of TAK1-centered polypharmacology with novel covalent TAK1 inhibitors” (Bioorg Med Chem, 2017)
Activity calls are given as the source filed them. The calls are words filed in the database; no cut-off is given here.

Tests used:
[1] = molecular target: Small ribosomal subunit protein eS6 (Homo sapiens) (UniProt P62753); experiment: Binding affinity to RPS6 in human NCI-H23 cells at 1 uM by mass spectrometry based pull down assay; type: cell-based
[2] = molecular target: Actin-related protein 2/3 complex subunit 2 (Homo sapiens) (UniProt O15144); experiment: Binding affinity to ARPC2 in human NCI-H23 cells at 1 uM by mass spectrometry based pull down assay; type: cell-based
[3] = molecular target: Calmodulin-2 (Homo sapiens) (UniProt P0DP24); experiment: Binding affinity to CALM2 in human NCI-H23 cells at 1 uM by mass spectrometry based pull down assay; type: cell-based
[4] = molecular target: T1, Mitogen-activated protein kinase kinase kinase 7 (Homo sapiens) (UniProt O43318); experiment: Binding affinity to MAP3K7 in human NCI-H23 cells at 1 uM by mass spectrometry based pull down assay; type: cell-based
T1 sequence (whole entry): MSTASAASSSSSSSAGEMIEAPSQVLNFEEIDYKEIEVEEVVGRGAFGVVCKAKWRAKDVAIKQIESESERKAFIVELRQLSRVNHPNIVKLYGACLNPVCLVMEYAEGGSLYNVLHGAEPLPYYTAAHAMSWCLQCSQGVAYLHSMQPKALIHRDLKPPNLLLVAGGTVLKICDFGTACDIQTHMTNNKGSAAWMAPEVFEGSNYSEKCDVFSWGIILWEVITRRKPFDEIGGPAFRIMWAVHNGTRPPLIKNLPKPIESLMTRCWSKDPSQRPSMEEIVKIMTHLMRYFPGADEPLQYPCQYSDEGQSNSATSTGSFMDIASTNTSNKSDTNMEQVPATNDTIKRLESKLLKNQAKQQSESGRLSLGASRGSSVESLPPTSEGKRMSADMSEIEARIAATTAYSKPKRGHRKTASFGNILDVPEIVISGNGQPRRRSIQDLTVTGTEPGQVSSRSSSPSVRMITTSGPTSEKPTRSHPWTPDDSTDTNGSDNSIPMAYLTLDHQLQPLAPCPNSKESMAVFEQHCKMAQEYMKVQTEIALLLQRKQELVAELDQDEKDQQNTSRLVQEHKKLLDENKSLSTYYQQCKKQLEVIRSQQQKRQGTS

[5] = molecular target: Cytosolic iron-sulfur assembly component 2A (Homo sapiens) (UniProt Q9H5X1); experiment: Binding affinity to FAM96A in human NCI-H23 cells at 1 uM by mass spectrometry based pull down assay; type: cell-based
Chain of Cytosolic iron-sulfur assembly component 2A (Homo sapiens) (Q9H5X1 whole entry): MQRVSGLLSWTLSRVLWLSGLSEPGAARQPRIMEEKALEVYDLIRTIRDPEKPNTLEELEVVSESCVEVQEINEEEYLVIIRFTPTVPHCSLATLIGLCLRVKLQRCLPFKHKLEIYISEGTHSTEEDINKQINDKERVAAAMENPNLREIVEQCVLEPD

NCI-H23 = experiment: Binding affinity to NDUFS3 in human NCI-H23 cells at 1 uM by mass spectrometry based pull down assay; type: cell-based
[6] = molecular target: Ubiquitin-like modifier-activating enzyme 1 (Homo sapiens) (UniProt P22314); experiment: Binding affinity to UBA1 in human NCI-H23 cells at 1 uM by mass spectrometry based pull down assay; type: cell-based
Chain of Ubiquitin-like modifier-activating enzyme 1 (Homo sapiens) (P22314 whole entry): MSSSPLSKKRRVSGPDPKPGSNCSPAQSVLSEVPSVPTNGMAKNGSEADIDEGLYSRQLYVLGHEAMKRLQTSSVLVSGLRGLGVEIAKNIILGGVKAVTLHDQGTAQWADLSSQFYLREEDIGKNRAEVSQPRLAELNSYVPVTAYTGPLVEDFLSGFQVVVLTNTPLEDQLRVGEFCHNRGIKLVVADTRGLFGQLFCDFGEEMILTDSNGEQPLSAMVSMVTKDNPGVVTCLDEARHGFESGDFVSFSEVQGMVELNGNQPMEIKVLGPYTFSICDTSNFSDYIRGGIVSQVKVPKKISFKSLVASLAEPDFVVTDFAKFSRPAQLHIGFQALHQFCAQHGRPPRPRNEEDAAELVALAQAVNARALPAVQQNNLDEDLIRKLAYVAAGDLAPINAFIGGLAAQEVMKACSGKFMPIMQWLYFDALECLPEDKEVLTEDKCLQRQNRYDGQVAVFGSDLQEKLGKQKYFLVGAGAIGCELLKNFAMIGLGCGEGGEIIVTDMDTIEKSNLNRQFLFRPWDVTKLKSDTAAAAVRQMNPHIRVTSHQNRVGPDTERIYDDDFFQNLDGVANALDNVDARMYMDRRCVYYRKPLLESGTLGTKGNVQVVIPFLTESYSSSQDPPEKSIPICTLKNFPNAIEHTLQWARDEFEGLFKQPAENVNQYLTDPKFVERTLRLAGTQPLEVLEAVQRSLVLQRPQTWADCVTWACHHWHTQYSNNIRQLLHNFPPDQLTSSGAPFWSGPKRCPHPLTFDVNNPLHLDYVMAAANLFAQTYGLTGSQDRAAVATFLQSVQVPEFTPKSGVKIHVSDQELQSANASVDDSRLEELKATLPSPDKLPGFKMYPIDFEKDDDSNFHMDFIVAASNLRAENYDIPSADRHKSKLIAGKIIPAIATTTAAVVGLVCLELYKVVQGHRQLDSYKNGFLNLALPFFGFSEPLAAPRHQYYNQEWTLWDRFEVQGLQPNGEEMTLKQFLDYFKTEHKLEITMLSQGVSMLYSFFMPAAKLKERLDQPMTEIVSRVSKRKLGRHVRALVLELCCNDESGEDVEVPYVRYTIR

[7] = molecular target: T2, Serine/threonine-protein kinase D2 (Homo sapiens) (UniProt Q9BZL6); experiment: Binding affinity to PRKD2 in human NCI-H23 cells at 1 uM by mass spectrometry based pull down assay; type: cell-based
T2 sequence (whole entry): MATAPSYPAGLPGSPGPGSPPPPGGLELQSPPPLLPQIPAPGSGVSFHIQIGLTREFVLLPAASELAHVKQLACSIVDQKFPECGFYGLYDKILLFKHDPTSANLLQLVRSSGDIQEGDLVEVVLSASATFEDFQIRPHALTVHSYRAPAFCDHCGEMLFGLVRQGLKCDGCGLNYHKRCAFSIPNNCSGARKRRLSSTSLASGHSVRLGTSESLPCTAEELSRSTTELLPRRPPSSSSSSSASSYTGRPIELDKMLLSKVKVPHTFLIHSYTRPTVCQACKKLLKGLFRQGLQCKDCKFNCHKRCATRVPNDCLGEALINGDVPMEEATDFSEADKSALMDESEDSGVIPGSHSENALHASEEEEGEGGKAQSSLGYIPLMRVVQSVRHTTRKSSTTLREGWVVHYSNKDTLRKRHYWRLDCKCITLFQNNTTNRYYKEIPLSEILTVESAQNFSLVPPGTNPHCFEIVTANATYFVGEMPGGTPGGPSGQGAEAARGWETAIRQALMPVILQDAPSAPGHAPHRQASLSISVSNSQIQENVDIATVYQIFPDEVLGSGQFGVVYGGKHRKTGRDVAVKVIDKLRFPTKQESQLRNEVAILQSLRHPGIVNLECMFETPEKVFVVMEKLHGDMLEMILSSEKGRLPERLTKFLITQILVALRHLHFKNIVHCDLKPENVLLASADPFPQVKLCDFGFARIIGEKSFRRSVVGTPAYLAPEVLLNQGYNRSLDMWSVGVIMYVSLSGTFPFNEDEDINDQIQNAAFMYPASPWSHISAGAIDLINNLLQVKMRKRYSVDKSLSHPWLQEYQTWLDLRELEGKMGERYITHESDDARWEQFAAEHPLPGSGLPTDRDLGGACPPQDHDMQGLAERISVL

[8] = molecular target: Prostaglandin reductase 1 (Homo sapiens) (UniProt Q14914); experiment: Binding affinity to PTGR1 in human NCI-H23 cells at 1 uM by mass spectrometry based pull down assay; type: cell-based
Chain of Prostaglandin reductase 1 (Homo sapiens) (Q14914 whole entry): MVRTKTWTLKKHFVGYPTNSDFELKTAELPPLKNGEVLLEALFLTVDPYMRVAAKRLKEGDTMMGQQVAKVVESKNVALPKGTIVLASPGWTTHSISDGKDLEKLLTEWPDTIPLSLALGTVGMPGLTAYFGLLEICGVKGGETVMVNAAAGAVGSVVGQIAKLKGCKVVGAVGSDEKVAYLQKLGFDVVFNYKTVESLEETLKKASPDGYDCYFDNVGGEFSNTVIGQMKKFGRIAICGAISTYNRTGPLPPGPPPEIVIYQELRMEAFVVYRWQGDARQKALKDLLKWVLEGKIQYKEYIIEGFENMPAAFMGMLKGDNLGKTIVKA

[9] = molecular target: StAR-related lipid transfer protein 7, mitochondrial (Homo sapiens) (UniProt Q9NQZ5); experiment: Binding affinity to STARD7 in human NCI-H23 cells at 1 uM by mass spectrometry based pull down assay; type: cell-based
Chain of StAR-related lipid transfer protein 7, mitochondrial (Homo sapiens) (Q9NQZ5 whole entry): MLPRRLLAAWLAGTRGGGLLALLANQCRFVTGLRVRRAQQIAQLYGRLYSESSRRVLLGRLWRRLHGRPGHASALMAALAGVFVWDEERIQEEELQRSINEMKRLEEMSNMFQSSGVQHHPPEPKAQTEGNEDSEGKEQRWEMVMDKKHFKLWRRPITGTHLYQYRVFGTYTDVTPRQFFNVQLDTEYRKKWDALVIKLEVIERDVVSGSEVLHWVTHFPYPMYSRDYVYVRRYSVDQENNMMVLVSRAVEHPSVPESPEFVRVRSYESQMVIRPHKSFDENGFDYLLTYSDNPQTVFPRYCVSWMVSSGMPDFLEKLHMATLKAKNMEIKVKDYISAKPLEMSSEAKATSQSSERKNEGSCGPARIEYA

[10] = molecular target: Adenylyltransferase and sulfurtransferase MOCS3 (Homo sapiens) (UniProt O95396); experiment: Binding affinity to MOCS3 in human NCI-H358 cells at 1 uM by mass spectrometry based pull down assay; type: cell-based
Chain of Adenylyltransferase and sulfurtransferase MOCS3 (Homo sapiens) (O95396 whole entry): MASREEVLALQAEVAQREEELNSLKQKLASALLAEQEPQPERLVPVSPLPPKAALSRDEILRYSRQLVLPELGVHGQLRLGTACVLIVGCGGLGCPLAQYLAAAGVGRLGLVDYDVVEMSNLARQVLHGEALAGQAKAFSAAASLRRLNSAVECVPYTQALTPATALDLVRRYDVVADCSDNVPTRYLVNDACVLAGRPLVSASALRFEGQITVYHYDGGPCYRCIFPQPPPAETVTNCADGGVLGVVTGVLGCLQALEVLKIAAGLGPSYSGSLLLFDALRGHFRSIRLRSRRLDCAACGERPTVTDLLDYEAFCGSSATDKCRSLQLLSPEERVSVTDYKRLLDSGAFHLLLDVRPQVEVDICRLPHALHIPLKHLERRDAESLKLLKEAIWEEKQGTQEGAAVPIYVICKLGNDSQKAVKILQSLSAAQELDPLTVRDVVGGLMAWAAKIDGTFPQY

[11] = molecular target: DNA replication licensing factor MCM6 (Homo sapiens) (UniProt Q14566); experiment: Binding affinity to MCM6 in human NCI-H358 cells at 1 uM by mass spectrometry based pull down assay; type: cell-based
Chain of DNA replication licensing factor MCM6 (Homo sapiens) (Q14566 whole entry): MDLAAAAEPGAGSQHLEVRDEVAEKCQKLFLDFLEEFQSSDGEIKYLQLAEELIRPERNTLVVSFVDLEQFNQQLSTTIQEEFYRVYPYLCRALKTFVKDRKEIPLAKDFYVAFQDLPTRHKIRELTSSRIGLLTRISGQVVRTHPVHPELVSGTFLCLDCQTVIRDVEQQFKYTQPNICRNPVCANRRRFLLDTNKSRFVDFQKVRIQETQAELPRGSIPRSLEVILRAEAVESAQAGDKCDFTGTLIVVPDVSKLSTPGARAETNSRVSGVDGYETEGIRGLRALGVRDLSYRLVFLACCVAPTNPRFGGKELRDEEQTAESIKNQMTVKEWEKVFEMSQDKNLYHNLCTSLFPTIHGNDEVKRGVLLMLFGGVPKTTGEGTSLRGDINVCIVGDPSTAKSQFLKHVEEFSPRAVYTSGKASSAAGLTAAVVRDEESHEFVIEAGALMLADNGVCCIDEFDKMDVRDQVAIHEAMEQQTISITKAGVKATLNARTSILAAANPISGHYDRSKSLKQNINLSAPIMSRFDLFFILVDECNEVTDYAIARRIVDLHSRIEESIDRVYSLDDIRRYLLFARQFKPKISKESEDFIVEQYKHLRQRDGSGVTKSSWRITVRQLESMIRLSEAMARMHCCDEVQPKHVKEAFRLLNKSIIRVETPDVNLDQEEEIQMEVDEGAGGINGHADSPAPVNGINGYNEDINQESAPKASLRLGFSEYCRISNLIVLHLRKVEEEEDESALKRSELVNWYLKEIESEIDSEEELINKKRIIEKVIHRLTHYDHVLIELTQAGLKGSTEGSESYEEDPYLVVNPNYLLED

[12] = molecular target: T3, Dual specificity mitogen-activated protein kinase kinase 3 (Homo sapiens) (UniProt P46734); experiment: Binding affinity to MAP2K3 in human NCI-H358 cells at 1 uM by mass spectrometry based pull down assay; type: cell-based
T3 sequence (whole entry): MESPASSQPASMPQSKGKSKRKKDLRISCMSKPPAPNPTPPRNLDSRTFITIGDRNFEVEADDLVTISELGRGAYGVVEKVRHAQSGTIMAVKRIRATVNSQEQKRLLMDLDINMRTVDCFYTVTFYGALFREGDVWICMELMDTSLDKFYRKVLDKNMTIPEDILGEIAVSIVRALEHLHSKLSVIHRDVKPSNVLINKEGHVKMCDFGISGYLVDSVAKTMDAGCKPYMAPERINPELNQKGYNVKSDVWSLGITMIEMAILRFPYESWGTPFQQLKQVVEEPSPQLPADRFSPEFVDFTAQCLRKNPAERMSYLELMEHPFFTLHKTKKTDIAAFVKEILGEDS

[13] = molecular target: T3, Dual specificity mitogen-activated protein kinase kinase 3 (Homo sapiens); experiment: Inhibition of full length human MEK3 (1 to 318 residues) expressed in mammalian expression system assessed as enzyme activity at 10 uM by KINOMEScan assay relative to control; parameters: scale not given: the % may be the effect or the level left
Summary of the method: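 In vitro ATP-site competition binding assay (KinomeScan) across a panel of 456 kinases. Compound was tested at 1 and 10 μM. The read-out is the binding inhibition score relative to control.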

Row | Compound | Activity [1] | Activity [2] | Activity [3] | Activity [4] | Activity [5] | Activity (NCI-H23) | Activity [6] | Activity [7] | Activity [8] | Activity [9] | Activity [10] | Activity [11] | Activity [12] | Activity [13]
1 | C=CC(=O)Nc1ccccc1Nc1nc(Nc2ccc(N3CCN(CCOCCOCCOCCNC(=O)CCCC[C@@H]4SC[C@@H]5NC(=O)N[C@@H]54)CC3)cc2)ncc1Cl | Active | Active | Active | Active | Active | Active | Active | Active | Active | Active | Active | Active | Active | –
2 | COc1cc(O)c2c(c1)/C=C/C[C@H](O)[C@H](O)C(=O)/C=C\C[C@H](C)OC2=O | – | – | – | – | – | – | – | – | – | – | – | – | – | 1.4%
